Results from ChEMBL document CHEMBL4376835, “Discovery of Nonpungent Transient Receptor Potential Vanilloid 1 (TRPV1) Agonist as Strong Topical Analgesic” (J Med Chem, 2020).
Activity calls are given as the source filed them.

Key:
[1] = Drug uptake in porcine skin assessed as dermal accumulation applied topically as carbopol-gel with 1% formulation measured for 8 hrs by Franz diffusion cell based in vitro transdermal delivery test; format: ADME, tissue-based, Sus scrofa, Zone of skin; settings: pig
[2] = Genotoxicity in Salmonella typhimurium TA98 incubated for 48 hrs by Ames test; format: toxicity; settings: salmonella enterica subsp. enterica serovar typhimurium
[3] = Genotoxicity in ip dosed rat by micronucleus assay; format: toxicity, organism-based; settings: in vivo
[4] = target: Transient receptor potential cation channel subfamily A member 1 (Mus musculus) (UniProt Q8BLA8); test: Agonist activity at mouse TRPA1 expressed in HEK293 cells assessed as increase in calcium influx at 0.3 to 30 uM incubated for 1 min by Fluo-4-AM dye based FLIPR assay; format: cell-based
Method in brief: (§1)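 Cells individually transfected with a single TRP channel (TRPV1, hTRPA1, mTRPA1, mTRPV3 or mTRPM8). Intracellular calcium influx recorded by FLIPR after the test compound was applied. Each cell type was also challenged with an agonist suited to its own TRP channel.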

[5] = Genotoxicity in Salmonella typhimurium TA97 incubated for 48 hrs in presence of rat S9 by Ames test; format: toxicity, subcellular; settings: salmonella enterica subsp. enterica serovar typhimurium, s9, 48 h
Mus musculus [6] = test: (§2) Analgesic activity in ip dosed formalin-induced nociception ICR mouse model assessed as reduction in pain behaviour by measuring less licking of formalin injected hind paw pretreated with compound 30 mins prior to formalin induction measured during second phase (20-30 mins after formalin injection) by formalin test; format: functional
Method in brief: (§3)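 Mice were dosed i.p. with 0.1–10 mg/kg, with vehicle and gabapentin (50, 100 mg/kg i.p.) arms. 2% formalin was injected into the dorsal hindpaw, and paw-licking time was recorded for the first phase (5 min) and the second phase (20–30 min). ED50 was taken from the dose–response. Mean±SEM, n=8.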

Rattus norvegicus [7] = test: Analgesic activity in ip dosed L5/L6 spinal nerve ligation-induced neuropathic pain Sprague-Dawley rat model assessed as increase in paw withdrawal threshold in response to von frey filament compound administered at day 14 after ligation and measured up to 1.5 hrs after drug dosing by up and down method; format: functional
Method in brief: (§4)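 Rat spinal nerve ligation model of neuropathic pain. Compound was given i.p. at 1, 2, 5 or 10 mg/kg; a gabapentin 65 mg/kg i.p. arm and a saline i.p. arm were run alongside. Von Frey withdrawal thresholds were taken pre-surgery and on days 1, 7 and 14, then at 0.5, 1 and 1.5 h post-dose. Mean±SEM, n=7-8.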

[8] = Genotoxicity in Salmonella typhimurium TA98 incubated for 48 hrs in presence of rat S9 by Ames test; format: toxicity, subcellular; settings: salmonella enterica subsp. enterica serovar typhimurium, s9, 48 h
[9] = Genotoxicity in Salmonella typhimurium TA1538 incubated for 48 hrs by Ames test; format: toxicity; settings: salmonella enterica subsp. enterica serovar typhimurium
[10] = Genotoxicity in Salmonella typhimurium TA102 incubated for 48 hrs in presence of rat S9 by Ames test; format: toxicity, subcellular; settings: salmonella enterica subsp. enterica serovar typhimurium, s9, 48 h
[11] = target: Transient receptor potential cation channel subfamily V member 1 (Rattus norvegicus, UniProt O35433); test: Agonist activity at rat TRPV1 expressed in CHO cells assessed as increase in 45Ca2+ uptake incubated for 5 mins by liquid scintillation counting method; format: cell-based
Method in brief: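 Human or rat TRPV1 heterologously expressed in CHO cells; agonism read as 45Ca2+ uptake, run as previously described. Values are the mean of at least three experiments.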

Mus musculus [12] = test: as §2, with “first” for “second”, “(0-5” for “(20-30”; format: functional; method in brief: as §3
[13] = Genotoxicity in Salmonella typhimurium TA1535 incubated for 48 hrs by Ames test; format: toxicity; settings: salmonella enterica subsp. enterica serovar typhimurium
[14] = Genotoxicity in CHO-WBLT cells assessed as chromosomal aberration incubated for 6 hrs in presence of rat S9 by FISH painting analysis; format: toxicity, subcellular, Cricetulus griseus; settings: chinese hamster, s9, 6 h
[15] = Genotoxicity in Salmonella typhimurium TA100 incubated for 48 hrs by Ames test; format: toxicity; settings: salmonella enterica subsp. enterica serovar typhimurium
[16] = target: Transient receptor potential cation channel subfamily V member 1 (Rattus norvegicus) (UniProt O35433); test: Potency index, ratio of Ki of capsaicin to Ki for displacement of [3H]RTX from rat TRPV1 expressed in CHO cells incubated for 60 mins by scintillation counting method; format: cell-based
[17] = target: T1, Transient receptor potential cation channel subfamily V member 3 (Mus musculus) (UniProt Q8K424); test: Agonist activity at mouse TRPV3 expressed in HEK293 cells assessed as increase in calcium influx at 0.3 to 30 uM incubated for 1 min by Fluo-4-AM dye based FLIPR assay; format: cell-based; method in brief: as §1
T1 sequence (whole entry): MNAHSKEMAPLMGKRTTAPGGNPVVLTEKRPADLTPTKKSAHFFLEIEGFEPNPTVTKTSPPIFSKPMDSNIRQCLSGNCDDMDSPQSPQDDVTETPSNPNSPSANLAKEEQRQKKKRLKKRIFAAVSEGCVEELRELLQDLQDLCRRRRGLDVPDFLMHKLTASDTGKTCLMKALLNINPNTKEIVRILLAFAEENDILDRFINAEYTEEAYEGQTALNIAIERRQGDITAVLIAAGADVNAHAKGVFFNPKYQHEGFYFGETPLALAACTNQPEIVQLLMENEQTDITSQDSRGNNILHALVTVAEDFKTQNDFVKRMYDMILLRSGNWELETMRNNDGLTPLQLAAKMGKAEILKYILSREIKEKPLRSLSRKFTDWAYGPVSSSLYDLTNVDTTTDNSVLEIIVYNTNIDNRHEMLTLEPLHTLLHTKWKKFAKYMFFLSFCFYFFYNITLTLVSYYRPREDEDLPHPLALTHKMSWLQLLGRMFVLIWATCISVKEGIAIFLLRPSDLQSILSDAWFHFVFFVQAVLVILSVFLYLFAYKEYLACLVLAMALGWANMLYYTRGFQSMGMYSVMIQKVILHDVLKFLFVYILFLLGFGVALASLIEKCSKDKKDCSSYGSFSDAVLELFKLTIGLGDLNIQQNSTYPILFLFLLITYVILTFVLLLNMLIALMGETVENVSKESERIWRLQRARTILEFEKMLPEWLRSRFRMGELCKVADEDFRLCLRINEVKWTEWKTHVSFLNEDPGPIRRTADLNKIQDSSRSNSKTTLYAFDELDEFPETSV

[18] = Genotoxicity in Salmonella typhimurium TA1537 incubated for 48 hrs by Ames test; format: toxicity; settings: salmonella enterica subsp. enterica serovar typhimurium
[19] = Toxicity in ICR mouse assessed as skin irritation by measuring ear scratching administered topically and measured for 30 mins; settings: in vivo, topical_or_ocular, 0.5 h
Method in brief: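 Ear scratching test: a solution of the agent was applied to mouse ears, and scratching movements were counted over the following 30 min.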

[20] = target: Transient receptor potential cation channel subfamily V member 1 (Homo sapiens, UniProt Q8NER1); test: Displacement of [3H]-RTX from human TRPV1 expressed in CHO cells incubated for 60 mins by radioligand competition assay based scintillation counting method; format: cell-based
Rattus norvegicus [21] = test: Analgesic activity against L5/L6 spinal nerve ligation-induced neuropathic pain Sprague-Dawley rat model assessed as decrease in neuropathic pain by measuring increase in paw withdrawal threshold in response to von frey filament at 5 to 10 mg/kg, ip compound administered at day 14 after ligation and measured up to 1.5 hrs after drug dosing by up and down method relative to control; format: functional; method in brief: as §4
[22] = target: Transient receptor potential cation channel subfamily V member 1 (Rattus norvegicus) (UniProt O35433); test: Partial agonist activity at rat TRPV1 expressed in CHO cells assessed as maximal increase in 45Ca2+ uptake incubated for 5 mins by liquid scintillation counting method relative to capsaicin; format: cell-based
Method in brief: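 Human or rat TRPV1 heterologously expressed in CHO cells; functional agonism read as 45Ca2+ uptake. Values are means of at least three experiments.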

Sequence of Transient receptor potential cation channel subfamily V member 1 (Rattus norvegicus) (O35433 whole entry): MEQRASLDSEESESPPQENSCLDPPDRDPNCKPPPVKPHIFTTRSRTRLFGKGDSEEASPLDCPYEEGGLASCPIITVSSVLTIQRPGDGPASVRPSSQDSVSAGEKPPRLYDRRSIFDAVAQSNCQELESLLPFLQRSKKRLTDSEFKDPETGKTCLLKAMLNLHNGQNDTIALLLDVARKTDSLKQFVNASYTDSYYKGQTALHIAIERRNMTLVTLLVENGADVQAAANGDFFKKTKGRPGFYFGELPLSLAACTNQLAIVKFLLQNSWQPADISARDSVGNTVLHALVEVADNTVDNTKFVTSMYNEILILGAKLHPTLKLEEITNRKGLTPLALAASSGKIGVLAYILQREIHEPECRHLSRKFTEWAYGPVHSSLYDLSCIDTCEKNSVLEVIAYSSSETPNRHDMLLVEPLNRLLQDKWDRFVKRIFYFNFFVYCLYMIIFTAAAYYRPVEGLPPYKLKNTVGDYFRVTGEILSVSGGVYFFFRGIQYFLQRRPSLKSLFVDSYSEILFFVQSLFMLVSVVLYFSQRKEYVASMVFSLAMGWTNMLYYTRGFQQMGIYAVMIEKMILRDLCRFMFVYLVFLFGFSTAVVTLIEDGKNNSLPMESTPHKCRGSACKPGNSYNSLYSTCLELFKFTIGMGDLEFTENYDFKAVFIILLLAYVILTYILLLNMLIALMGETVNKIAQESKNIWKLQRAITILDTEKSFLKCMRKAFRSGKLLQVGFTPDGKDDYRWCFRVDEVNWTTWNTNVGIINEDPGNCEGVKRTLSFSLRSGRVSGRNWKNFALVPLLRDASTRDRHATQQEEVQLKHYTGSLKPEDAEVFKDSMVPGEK
Sequence of Transient receptor potential cation channel subfamily A member 1 (Mus musculus) (Q8BLA8 whole entry): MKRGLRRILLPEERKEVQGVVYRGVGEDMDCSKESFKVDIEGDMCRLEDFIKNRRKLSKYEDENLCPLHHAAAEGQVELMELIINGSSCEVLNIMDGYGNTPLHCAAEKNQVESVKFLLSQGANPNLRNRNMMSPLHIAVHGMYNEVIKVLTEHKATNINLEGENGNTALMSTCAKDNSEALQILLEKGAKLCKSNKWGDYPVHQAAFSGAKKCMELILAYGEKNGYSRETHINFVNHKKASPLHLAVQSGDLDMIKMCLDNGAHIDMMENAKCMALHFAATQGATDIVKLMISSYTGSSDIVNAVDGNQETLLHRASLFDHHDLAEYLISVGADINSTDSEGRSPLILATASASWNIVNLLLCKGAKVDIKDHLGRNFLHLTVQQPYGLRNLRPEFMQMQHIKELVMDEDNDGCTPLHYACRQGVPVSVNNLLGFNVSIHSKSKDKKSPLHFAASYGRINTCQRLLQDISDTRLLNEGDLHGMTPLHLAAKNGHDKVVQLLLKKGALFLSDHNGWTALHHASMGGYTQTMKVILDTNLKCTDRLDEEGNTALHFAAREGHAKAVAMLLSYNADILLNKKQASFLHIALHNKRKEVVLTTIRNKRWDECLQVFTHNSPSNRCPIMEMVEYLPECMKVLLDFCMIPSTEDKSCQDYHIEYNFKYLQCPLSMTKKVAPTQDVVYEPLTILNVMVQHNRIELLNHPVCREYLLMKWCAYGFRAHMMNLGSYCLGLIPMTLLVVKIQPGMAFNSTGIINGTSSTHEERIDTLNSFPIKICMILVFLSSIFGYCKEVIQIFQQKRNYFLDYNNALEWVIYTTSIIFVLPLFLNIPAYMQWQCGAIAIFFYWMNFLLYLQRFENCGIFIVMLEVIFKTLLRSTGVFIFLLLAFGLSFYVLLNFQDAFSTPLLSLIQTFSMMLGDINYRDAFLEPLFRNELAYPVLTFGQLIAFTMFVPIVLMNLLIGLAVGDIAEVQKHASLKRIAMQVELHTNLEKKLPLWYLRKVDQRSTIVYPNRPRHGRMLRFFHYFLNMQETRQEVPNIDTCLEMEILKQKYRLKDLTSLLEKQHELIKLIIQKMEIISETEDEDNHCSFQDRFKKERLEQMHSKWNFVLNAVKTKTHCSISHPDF
Sequence of Transient receptor potential cation channel subfamily V member 1 (Homo sapiens, UniProt Q8NER1) (Q8NER1 whole entry): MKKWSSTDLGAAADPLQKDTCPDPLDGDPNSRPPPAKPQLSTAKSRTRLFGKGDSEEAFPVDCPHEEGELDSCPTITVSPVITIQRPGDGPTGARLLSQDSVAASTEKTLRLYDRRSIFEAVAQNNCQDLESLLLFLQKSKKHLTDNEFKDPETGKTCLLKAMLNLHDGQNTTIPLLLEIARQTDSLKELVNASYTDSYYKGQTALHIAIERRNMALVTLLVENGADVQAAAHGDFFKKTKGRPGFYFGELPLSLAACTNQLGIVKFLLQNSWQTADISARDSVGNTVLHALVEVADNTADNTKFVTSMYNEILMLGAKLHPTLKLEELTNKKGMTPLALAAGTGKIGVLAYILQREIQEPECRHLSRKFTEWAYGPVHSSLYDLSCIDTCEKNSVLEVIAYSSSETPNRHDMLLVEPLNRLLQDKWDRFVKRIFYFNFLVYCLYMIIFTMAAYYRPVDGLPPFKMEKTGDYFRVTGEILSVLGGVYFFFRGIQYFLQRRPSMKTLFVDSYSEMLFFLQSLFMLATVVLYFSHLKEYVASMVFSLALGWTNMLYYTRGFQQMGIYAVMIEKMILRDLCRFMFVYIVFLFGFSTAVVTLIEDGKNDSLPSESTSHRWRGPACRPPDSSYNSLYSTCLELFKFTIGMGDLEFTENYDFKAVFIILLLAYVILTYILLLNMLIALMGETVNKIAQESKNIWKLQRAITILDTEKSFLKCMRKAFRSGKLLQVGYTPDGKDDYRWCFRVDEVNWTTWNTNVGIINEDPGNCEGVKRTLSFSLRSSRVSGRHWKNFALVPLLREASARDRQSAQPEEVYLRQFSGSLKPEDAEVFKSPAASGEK
Sequence of Transient receptor potential cation channel subfamily V member 1 (Rattus norvegicus, UniProt O35433) (O35433 whole entry): as the sequence (O35433 whole entry) above

Question: Which results are given for `CC(C)(C)c1nc(-c2cccc(Cl)c2)c(CNC(=O)Nc2ccc(CO)c(F)c2)s1`?
Answer: Drug uptake [1]: Active; Activity [2]: Non-Toxic; Activity [3]: Non-Toxic; Activity [4]: inactive; Activity [5]: Non-Toxic; Activity (Mus musculus [6]): Dose-dependent effect; ED50 (Mus musculus [6]): 0.16 mg/kg; Activity (Rattus norvegicus [7]): Dose-dependent effect; ED50 (Rattus norvegicus [7]): 0.5 to 2 mg/kg; Activity [8]: Non-Toxic; Activity [9]: Non-Toxic; Activity [10]: Non-Toxic; EC50 [11]: 93 nM; Activity (Mus musculus [12]): Dose-dependent effect; ED50 (Mus musculus [12]): 0.79 mg/kg; Activity [13]: Non-Toxic; Activity [14]: Non-Toxic; Activity [15]: Non-Toxic; Ratio Ki [16]: 80; Activity [17]: inactive; Activity [18]: Non-Toxic; Activity [19]: Non-Toxic; Ki [20]: 11.4 nM; MPE (Rattus norvegicus [21]): 100%; Activity [22]: 50 to 60%
